“Also recorded” adds a separate entry of the source.
Assays:
[1] = test system: yeast Ssa1 and E. coli DnaK; details: heat shock; ref Liu & Hendrickson, 2007; cited from earlier work
DnaK [2] = details: from d with KD^0S 1.73 μM; 20°C
[3] = test system: dnaK deletion strain BB205 E. coli cells; assay: Cell viability tests; format: cell-based, Escherichia coli; details: growth on LB agar at elevated temperature (37°C to 40°C), 20 μM IPTG
Method in brief: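 DnaK-dependence test: pBB46 plasmids (ampR) carrying mutant dnaK transformed into BB205 (camR kanR). Fresh overnight culture from each fresh transformation, serially diluted, spotted on LB with 50 μg/ml ampicillin, 25 μg/ml kanamycin, 25 μg/ml chloramphenicol, 20 μM IPTG. Grown overnight at 37°C to 40°C, with control plates at 30°C. Viability scored from growth.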

DnaK [4] = details: for kcat (ATP hydrolysis): single-turnover, constitutively stimulated state (k′ = kcat); for ATP hydrolysis (in words): intrinsic / low peptide concentration, compared with WT; for rate of ATP hydrolysis, basal: buffer A pH 7.5, single-turnover
W102 of DnaK = assay: Tryptophan fluorescence assay; format: biochemical, Escherichia coli; details: for W102 fluorescence of D148 mutants (in words): ATP and ADP, compared with wild-type levels; for wavelength of maximal W102 fluorescence: 1 μM DnaK, buffer A pH 7.5, ~25°C, excitation 290 nm
Method in brief: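 Protein: full-length DnaK with C-terminal His6, expressed in BB205 and purified by HisTrap then HiTrap Q. Protein (1 μM final) preincubated 2 min with 2 mM ATP or ADP in buffer A (25 mM Hepes-KOH pH 7.5, 100 mM KCl, 10 mM Mg(OAc)2). Emission 300–400 nm recorded at ~25°C. Spectra normalised to ADP peak = 1.0. ATP-versus-ADP peak-wavelength shift compared.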

DnaK [5] = details: from biochemical assays of this paper

I483D
phenotype of mutants (in words) [1]: profoundly defective | KeqS = [R] / [S] (DnaK [2]): 0 | chaperone activity / cell viability (in words) [3]: negligible chaperone activity; also recorded: destroy chaperone activity | kcat (ATP hydrolysis) (DnaK [4]; 20°C): 0.00452 ± 0.000183 s⁻¹ | ATP hydrolysis (in words) (DnaK [4]): constitutively high ATPase activities

D148V
W102 fluorescence of D148 mutants (in words) (W102 of DnaK): quenched and blue-shifted to beyond wild-type levels

D148I
chaperone activity / cell viability (in words) [3]: destroy chaperone activity | W102 fluorescence of D148 mutants (in words) (W102 of DnaK): quenched and blue-shifted to beyond wild-type levels | allosteric state phenotype (in words) (DnaK [5]): exclusive stabilization of the restraining R-state alternative

WT∷NR: DnaK (residues 1–609) fused through a flexible linker to the NRLLLTG heptapeptide
KeqS = [R] / [S] (DnaK [2]): 0 | kcat (ATP hydrolysis) (DnaK [4]; 20°C): 0.00455 ± 0.00013 s⁻¹

I160D
phenotype of mutants (in words) [1]: profoundly defective | ATP hydrolysis (in words) (DnaK [4]): constitutively high ATPase activities

WT DnaK: full-length wild-type E. coli Hsp70 DnaK
wavelength of maximal W102 fluorescence (W102 of DnaK; 2 mM ADP): 342 nm | wavelength of maximal W102 fluorescence (W102 of DnaK; 2 mM ATP): 335 nm | W102 fluorescence change (in words) (W102 of DnaK; ATP as compared with ADP): quenched and blue shifted | rate of ATP hydrolysis, basal (DnaK [4]; basal, 20°C): 0.012 min⁻¹

V389D
phenotype of mutants (in words) [1]: profoundly defective

N170D
phenotype of mutants (in words) [1]: profoundly defective | rate of ATP hydrolysis, basal (DnaK [4]; basal, 20°C): 0.37 min⁻¹ | enhancement of basal ATP hydrolysis over WT (DnaK [4]; basal, 20°C, versus WT): 31 fold
